Paper PMC3902791 (Molecular imaging and biology : MIB : the official …, 2012)
“Also recorded” adds a separate entry of the source.

Experiments:
[1] = format: in vivo, rhesus macaques
Summary of the method: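 Six rhesus macaques (3 female, 3 male), fasted overnight, under isoflurane anaesthesia, received test compound i.v. at 165.4 ± 28.5 MBq (21.8±5.9 MBq/kg) in 5 mL over 2 min. Venous samples (0.5 mL) were taken from the second saphenous cannula at 10, 20, 40, 60, 90 s and 2–180 min. Radioactivity in whole blood and plasma was gamma-counted and expressed as %ID/mL.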

[2] = Dynamic and whole-body PET imaging of pharmacokinetics and biodistribution; format: in vivo, rhesus macaques
Summary of the method: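 ECAT HR+ scanner; 10-min transmission scan, then i.v. radiotracer (165.4 ± 28.5 MBq). Lower thorax to upper abdomen was imaged dynamically for 0–30 min in 2D mode, 29 frames (20×15 s, 5×1 min, 4×5 min). Three whole-body static scans followed at 40, 100 and 170 min (3-min transmission, 5-min emission, 4–5 beds). OSEM reconstruction with attenuation, scatter, random and dead-time correction. 3D VOIs gave organ %ID/g time–activity curves.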

[3] = Humanized time-integrated activity coefficients; format: in vivo, rhesus macaques
Summary of the method: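 Six rhesus macaques (3 female, 3 male) received the radiolabelled test compound intravenously, followed by whole-body PET/CT. Organ activity came from 3D VOIs drawn on PET images. Time–activity curves were fitted mono-exponentially, or by a linear fit of log activity for one animal with two scans. Coefficients were scaled by human/macaque whole-body-normalised organ mass ratios, using CT-derived macaque organ masses and the OLINDA/EXM 73.7-kg adult male model.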

rhesus macaques = assay: ECG monitoring for acute toxicity during PET imaging; format: in vivo
Summary of the method: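 Animals were anaesthetised (atropine 0.04 mg/kg i.m.; telazole or ketamine i.m.; isoflurane 1.0–3.0% in oxygen), intubated, mechanically ventilated and kept at 37±0.8°C. ECG, blood pressure, pulse oximetry and respiration rate were monitored throughout the imaging study after i.v. radiotracer.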

For O=C(O)C[18F] [^18F-FACE, ^18F-fluoroacetate], the “blood clearance half-time, fast phase” value ([1]; i.v., bi-exponential, fast phase between 3 and 18 min) was 4 min, the “blood clearance half-time, slow phase” value ([1]; i.v., bi-exponential, slow phase until 180 min) was 250 min and the “partition of radioactivity in the blood: plasma” value ([1]; stable throughout the study) was 70%. For the same compound, the “partition of radioactivity in the blood: red blood cells” value ([1]; stable throughout the study) was 30%, the “accumulation in the myocardium” value ([2]; PET) was “Some accumulation” and the “accumulation or retention in the brain” value ([2]; PET) was “No significant accumulation or retention”. For the same compound, the “uptake of radioactivity (free ^18F-fluoride) in bones / skeletal structures” value ([2]; PET, over 2 to 3 h post-injection) was “insignificant; also recorded: limited”, the “radioactivity concentration in liver” value ([2]; at 5 min) was 0.040 % ID/g and the “level of radioactivity in the blood” value ([2]; within 5 min after i.v. injection) was 0.040±0.02 % ID/g. For the same compound, the “Humanized residence time, Gall bladder” value ([3]; All, Mean±SD) was 0.011 ± 0.005 h, the “Humanized residence time, Heart” value ([3]; All, Mean±SD) was 0.034 ± 0.017 h and the “Humanized residence time, Intestines” value ([3]; All, Mean±SD) was 0.319 ± 0.134 h. For the same compound, the “Humanized residence time, Kidneys” value ([3]; All, Mean±SD) was 0.044 ± 0.013 h, the “Humanized residence time, Liver” value ([3]; All, Mean±SD) was 0.209 ± 0.171 h and the “Humanized residence time, Remainder of body” value ([3]; All, Mean±SD) was 1.751 ± 0.363 h. The “Humanized residence time, Gall bladder” value ([3]; Female, Mean±SD) was 0.016 ± 0.002 h, the “Humanized residence time, Heart” value ([3]; Female, Mean±SD) was 0.024 ± 0.013 h and the “Humanized residence time, Kidneys” value ([3]; Female, Mean±SD) was 0.041 ± 0.016 h. For the same compound, the “Humanized residence time, Liver” value ([3]; Female, Mean±SD) was 0.132 ± 0.082 h, the “Humanized residence time, Remainder of body” value ([3]; Female, Mean±SD) was 1.724 ± 0.549 h and the “Humanized residence time, Gall bladder” value ([3]; Male, Mean±SD) was 0.007 ± 0.002 h. For the same compound, the “Humanized residence time, Heart” value ([3]; Male, Mean±SD) was 0.043 ± 0.016 h, the “Humanized residence time, Intestines” value ([3]; Male, Mean±SD) was 0.400 ± 0.154 h and the “Humanized residence time, Kidneys” value ([3]; Male, Mean±SD) was 0.047 ± 0.012 h. The “Humanized residence time, Liver” value ([3]; Male, Mean±SD) was 0.287 ± 0.220 h, the “Humanized residence time, Remainder of body” value ([3]; Male, Mean±SD) was 1.778 ± 0.159 h and the “Humanized residence time, Gall bladder” value ([3]; animal 1, male) was 0.006 h. The “Humanized residence time, Heart” value ([3]; animal 1, male) was 0.048 h, the “Humanized residence time, Kidneys” value ([3]; animal 1, male) was 0.061 h and the “Humanized residence time, Liver” value ([3]; animal 1, male) was 0.505 h. The “Humanized residence time, Remainder of body” value ([3]; animal 1, male) was 1.706 h, the “Humanized residence time, Intestines” value ([3]; animal 1, male, assigned in thirds to small, upper large, lower large intestine) was 0.235 h and the “Humanized residence time, Gall bladder” value ([3]; animal 2, male) was 0.009 h. The “Humanized residence time, Heart” value ([3]; animal 2, male) was 0.057 h, the “Humanized residence time, Intestines” value ([3]; animal 2, male) was 0.426 h and the “Humanized residence time, Kidneys” value ([3]; animal 2, male) was 0.038 h. For the same compound, the “Humanized residence time, Liver” value ([3]; animal 2, male) was 0.290 h, the “Humanized residence time, Remainder of body” value ([3]; animal 2, male) was 1.668 h and the “Humanized residence time, Heart” value ([3]; animal 3, male) was 0.025 h. The “Humanized residence time, Intestines” value ([3]; animal 3, male) was 0.540 h, the “Humanized residence time, Kidneys” value ([3]; animal 3, male) was 0.043 h and the “Humanized residence time, Liver” value ([3]; animal 3, male) was 0.065 h. For the same compound, the “Humanized residence time, Remainder of body” value ([3]; animal 3, male) was 1.960 h, the “Humanized residence time, Gall bladder” value ([3]; animal 4, female) was 0.017 h and the “Humanized residence time, Heart” value ([3]; animal 4, female) was 0.039 h. The “Humanized residence time, Intestines” value ([3]; animal 4, female) was 0.261 h, the “Humanized residence time, Kidneys” value ([3]; animal 4, female) was 0.032 h and the “Humanized residence time, Liver” value ([3]; animal 4, female) was 0.226 h. For the same compound, the “Humanized residence time, Remainder of body” value ([3]; animal 4, female) was 1.138 h, the “Humanized residence time, Gall bladder” value ([3]; animal 5, female) was 0.014 h and the “Humanized residence time, Heart” value ([3]; animal 5, female) was 0.016 h. For the same compound, the “Humanized residence time, Intestines” value ([3]; animal 5, female) was 0.256 h, the “Humanized residence time, Kidneys” value ([3]; animal 5, female) was 0.059 h and the “Humanized residence time, Liver” value ([3]; animal 5, female) was 0.078 h. For the same compound, the “Humanized residence time, Remainder of body” value ([3]; animal 5, female) was 1.804 h, the “Humanized residence time, Heart” value ([3]; animal 6, female) was 0.017 h and the “Humanized residence time, Intestines” value ([3]; animal 6, female) was 0.196 h. The “Humanized residence time, Kidneys” value ([3]; animal 6, female) was 0.030 h, the “Humanized residence time, Liver” value ([3]; animal 6, female) was 0.093 h and the “Humanized residence time, Remainder of body” value ([3]; animal 6, female) was 2.228 h. The “changes in ECG (cardiac rhythm, electrical activity)” value (rhesus macaques; administration to 180 min post-injection) was “None of the animals injected with ^18F-FACE demonstrated any significant changes in cardiac rhythm or electrical activity patterns; also recorded: no significant changes to the ECG”, the “ECG PR” value (rhesus macaques; time 1 min) was 0.11 ± 0.01 s and the “ECG QRS” value (rhesus macaques; time 1 min) was 0.05 ± 0.01 s. The “ECG QT” value (rhesus macaques; time 1 min) was 0.35 ± 0.04 s, the “ECG ST” value (rhesus macaques; time 1 min) was 0.80 ± 0.45 s and the ECG p (rhesus macaques; time 1 min) was 0.04 ± 0.01 s. For the same compound, the Heart rate (rhesus macaques; time 1 min) was 88±8 per minute, the “ECG PR” value (rhesus macaques; time 2 min) was 0.11 ± 0.01 s and the “ECG QRS” value (rhesus macaques; time 2 min) was 0.04 ± 0.00 s. For the same compound, the “ECG QT” value (rhesus macaques; time 2 min) was 0.34 ± 0.05 s, the “ECG ST” value (rhesus macaques; time 2 min) was 1.00 ± 0.50 s and the ECG p (rhesus macaques; time 2 min) was 0.04 ± 0.00 s. The Heart rate (rhesus macaques; time 2 min) was 88±8 per minute, the “ECG PR” value (rhesus macaques; time 5 min) was 0.11 ± 0.02 s and the “ECG QRS” value (rhesus macaques; time 5 min) was 0.04 ± 0.01 s. For the same compound, the “ECG QT” value (rhesus macaques; time 5 min) was 0.35 ± 0.04 s, the “ECG ST” value (rhesus macaques; time 5 min) was 0.95 ± 0.51 s and the ECG p (rhesus macaques; time 5 min) was 0.04 ± 0.01 s. For the same compound, the Heart rate (rhesus macaques; time 5 min) was 88±7 per minute, the “ECG PR” value (rhesus macaques; time 16 min) was 0.10 ± 0.01 s and the “ECG QRS” value (rhesus macaques; time 16 min) was 0.04 ± 0.00 s. For the same compound, the “ECG QT” value (rhesus macaques; time 16 min) was 0.34 ± 0.04 s, the “ECG ST” value (rhesus macaques; time 16 min) was 0.80 ± 0.41 s and the ECG p (rhesus macaques; time 16 min) was 0.05 ± 0.01 s. For the same compound, the Heart rate (rhesus macaques; time 16 min) was 87±6 per minute, the “ECG PR” value (rhesus macaques; time 32 min) was 0.11 ± 0.01 s and the “ECG QRS” value (rhesus macaques; time 32 min) was 0.04 ± 0.00 s. The “ECG QT” value (rhesus macaques; time 32 min) was 0.34 ± 0.03 s, the “ECG ST” value (rhesus macaques; time 32 min) was 0.60 ± 0.38 s and the ECG p (rhesus macaques; time 32 min) was 0.05 ± 0.01 s. For the same compound, the Heart rate (rhesus macaques; time 32 min) was 89±7 per minute, the “ECG PR” value (rhesus macaques; time 60 min) was 0.11 ± 0.01 s and the “ECG QRS” value (rhesus macaques; time 60 min) was 0.04 ± 0.01 s. For the same compound, the “ECG QT” value (rhesus macaques; time 60 min) was 0.34 ± 0.04 s, the “ECG ST” value (rhesus macaques; time 60 min) was 0.70 ± 0.54 s and the ECG p (rhesus macaques; time 60 min) was 0.04 ± 0.00 s. For the same compound, the Heart rate (rhesus macaques; time 60 min) was 89±7 per minute, the “ECG PR” value (rhesus macaques; time 90 min) was 0.11 ± 0.01 s and the “ECG QRS” value (rhesus macaques; time 90 min) was 0.04 ± 0.00 s. For the same compound, the “ECG QT” value (rhesus macaques; time 90 min) was 0.34 ± 0.03 s, the “ECG ST” value (rhesus macaques; time 90 min) was 0.70 ± 0.54 s and the ECG p (rhesus macaques; time 90 min) was 0.04 ± 0.01 s. The Heart rate (rhesus macaques; time 90 min) was 87±5 per minute, the “ECG PR” value (rhesus macaques; time 120 min) was 0.11 ± 0.01 s and the “ECG QRS” value (rhesus macaques; time 120 min) was 0.05 ± 0.01 s. For the same compound, the “ECG QT” value (rhesus macaques; time 120 min) was 0.33 ± 0.03 s, the “ECG ST” value (rhesus macaques; time 120 min) was 0.60 ± 0.38 s and the ECG p (rhesus macaques; time 120 min) was 0.04 ± 0.01 s. The Heart rate (rhesus macaques; time 120 min) was 88±3 per minute, the “ECG PR” value (rhesus macaques; time 180 min) was 0.10 ± 0.01 s and the “ECG QRS” value (rhesus macaques; time 180 min) was 0.04 ± 0.00 s. For the same compound, the “ECG QT” value (rhesus macaques; time 180 min) was 0.34 ± 0.03 s, the “ECG ST” value (rhesus macaques; time 180 min) was 0.85 ± 0.63 s and the ECG p (rhesus macaques; time 180 min) was 0.04 ± 0.01 s. For the same compound, the Heart rate (rhesus macaques; time 180 min) was 93±8 per minute.
